Data from article PMC5361402 (Diabetes, 2014).

Tests used:
[1] = Plasma insulin / serum LY concentrations and organ extraction during the clamp; format: in vivo, dog
conscious dogs = test: Euglycemic clamp with tracer and hepatic balance measurements in conscious dogs; format: in vivo, dog; details: control group (regular human insulin 0.11 nmol/kg/h iv, n=6)
In short: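 Conscious dogs had 30 min of basal sampling (90–120 min), then a 5-h euglycemic clamp (120–420 min). Somatostatin and regular human insulin (no priming dose) were given by peripheral vein, glucagon intraportally at basal 0.5 ng ⋅ kg−1 ⋅ min−1, and glucose infused to hold euglycemia. [3H]glucose tracer; Ra from Mari circulatory model; hepatic organ-balance calculations; triglycerides assayed spectrophotometrically; n = 6.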

[2] = cited from earlier work
[3] = cited from earlier work; remark: listed apart in the source
[4] = tested on: patients with type 1 and type 2 diabetes; details: phase II, patients previously treated with other basal insulins; cited from earlier work
[5] = regular insulin 0.11 nmol/kg/h iv during the clamp, dog

regular insulin: regular human insulin infused via peripheral vein in the control group
Portal vein insulin concentration during the clamp ([1]; control group (regular human insulin 0.11 nmol/kg/h iv, n=6)): ~ 50 % of basal | Fractional hepatic extraction [1, 5]: 50 ± 3% | Fractional renal extraction [1, 5]: 61 ± 3% | Change from baseline in net hepatic glucose balance by 420 min (conscious dogs): 10.3 ± 1.4 µmol ⋅ kg^-1 ⋅ min^−1 | Fall of arterial plasma triglyceride concentration below baseline by 420 min (conscious dogs): ~ 40% | Increase in non-HGU over the basal rate in the final hour (conscious dogs): 11.1 ± 4.5 µmol ⋅ kg^−1 ⋅ min^−1 | Time to NEFA nadir after the start of the clamp period (conscious dogs): ≤ 90 min | Nadir of NEFA concentrations (conscious dogs; arterial plasma): 271 ± 57 µmol/L | Fall from basal in endogenous glucose Ra by the final hour (conscious dogs; tracer-determined): 8.9 ± 1.9 µmol ⋅ kg^−1 ⋅ min^−1

insulin: endogenously secreted insulin to which the liver is exposed
Hepatic extraction of the insulin to which the liver is exposed [2]: 50–60%

insulin degludec
T1/2 relative to that of glargine [3]: approximately two times

insulin glargine
Body weight change [4]: modest weight gain
